Source: PubChem
hERG rescue – compounds protecting human hERG from proarrhythmic drug block | Q12809 | CHO-hERG, FluxOR thallium flux, dofetilide IC70 present | activation (rescue from dofetilide block), less the hit threshold, % at 10 µM | hit rate 0.51% among 310,000;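 active = activation above the mean of controls blocked by dofetilide plus 5 SD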;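 note: thallium influx through hERG after potassium depolarization seen as dye fluorescence rise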
KCNK9 inh – inhibitors of human KCNK9 two-pore domain potassium channel. B-score at 10 µM. AID 488922. hit rate 1.2% among 310,000. HEK293 KCNK9, FluxOR thallium flux fluorescence; hits give low values;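 active = ratio B-score over 3 SD below the library mean, with starting fluorescence within 5 SD of its mean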;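 note: negative B-score means less thallium flux so channel inhibition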
PHOSPHO1 block – inhibitors of human PHOSPHO1 phosphatase; recombinant PHOSPHO1, absorbance phosphatase assay; inhibition, % at 13.3 µM; hit rate 1.1% among 290,000; AID 1565; in the data active = inhibition above about 60%
KCNK3 inh – human KCNK3 channel inhibition, primary screen. CHO-KCNK3 thallium flux, FluxOR fluorescence; hits give low values. O14649. hit rate 0.84% among 340,000. AID 602410. B-score at 10 µM;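 active = B-score under library mean minus 4 SD, starting fluorescence ratio at most library mean plus 5 SD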;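 note: more negative B-score means stronger inhibition of thallium flux through KCNK3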
KCNQ1 block – inhibitors of human KCNQ1 potassium channel. hit rate 1.3% among 310,000. B-score at 10 µM. CHO-K1 KCNQ1, FluxOR thallium flux fluorescence; hits give high values. AID 2642;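 active = compounds whose thallium flux B-score, printed positive for inhibition, exceeds three library SD while starting fluorescence stays within three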;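 note: channel opened by potassium depolarization with thallium stimulus after 20 min compound exposure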
Target sequence (P51787 whole entry, looked up): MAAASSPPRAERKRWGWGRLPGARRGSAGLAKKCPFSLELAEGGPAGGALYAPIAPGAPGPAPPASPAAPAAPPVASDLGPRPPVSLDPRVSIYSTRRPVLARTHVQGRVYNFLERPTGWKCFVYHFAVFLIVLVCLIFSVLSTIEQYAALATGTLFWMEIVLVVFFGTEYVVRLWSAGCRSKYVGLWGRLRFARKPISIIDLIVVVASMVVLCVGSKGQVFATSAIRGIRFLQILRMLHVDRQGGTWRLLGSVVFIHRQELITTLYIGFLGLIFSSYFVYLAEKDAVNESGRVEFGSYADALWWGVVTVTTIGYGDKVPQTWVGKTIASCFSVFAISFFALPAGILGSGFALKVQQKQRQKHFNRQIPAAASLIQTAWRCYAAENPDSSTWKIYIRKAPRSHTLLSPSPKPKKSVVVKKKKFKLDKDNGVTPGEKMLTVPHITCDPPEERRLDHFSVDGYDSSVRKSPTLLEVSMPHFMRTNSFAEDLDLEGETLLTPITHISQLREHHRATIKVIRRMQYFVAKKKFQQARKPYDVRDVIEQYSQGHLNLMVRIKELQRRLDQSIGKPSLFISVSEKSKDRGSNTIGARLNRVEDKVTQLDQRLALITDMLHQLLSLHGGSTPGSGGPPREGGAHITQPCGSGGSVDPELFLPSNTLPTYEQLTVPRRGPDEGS
KCNQ1 act – human KCNQ1 channel potentiation or activation; P51787; CHO-K1 KCNQ1, thallium flux FluxOR fluorescence; hits give high values; B-score at 10 µM; hit rate 0.35% among 310,000; AID 2648;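 active = fluorescence ratio B-score, a plate-corrected score, at least three library SD, with initial intensity B-score within 5 SD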
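assay system = KCNQ1-transfected CHO-K1 cells | medium = assay buffer with matched DMSO | probe or stimulus = depolarizing K+/Tl+ stimulus, K2SO4 and Tl2SO4 each 12.5 mM in 5x stock | dosing = single dose | incubation = dye 90 min, compound 20 min, room temperature | detection = kinetic FluxOR fluorescence, 10 s baseline plus 110 s post-stimulus | evaluation = ratio B score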
The depositor's hits bear a star; i = inactive; x = not tested or not shown. Hits are enriched below; roughly 4% of the tested compounds scored in any of these assays.

SMILES	hERG rescue	KCNK9 inh	PHOSPHO1 block	KCNK3 inh	KCNQ1 block	KCNQ1 act
CC(=O)C1=C(O)CCC1=NCCc1ccccc1	-3	i	-25	i	i	i
Cc1cc(C(=O)CSc2n[nH]c(N)n2)c(C)n1C1CC1	-4	i	96*	i	i	i
C/C(=N\NC(=O)COc1ccc(C)cc1C(C)C)c1ccc(-n2ccnc2)cc1	5.6*	i	9	i	i	i
N#CC1=C2SCC(O)(c3ccccc3)N2C(=O)CC1c1ccccc1 (centres undefined)	-2	i	15	i	i	i
O=C(NC1CCCC1)c1cccnc1N1CCCCCC1	5.0*	i	46	i	i	i
C/C(=N\NC(=O)CN(c1ccccc1)S(=O)(=O)c1ccccc1[N+](=O)[O-])C(C)(C)C	-8	i	0	i	i	i
COc1ccccc1Nc1ncc(C(=O)N2CCN(Cc3ccc(OC)c(OC)c3OC)CC2)c2ccccc12	-14	i	-17	i	6*	i
O=C1C2C3CCC(C3NCc3ccccc3)C2C(=O)N1Cc1ccccc1 (centres undefined)	-23	i	54	i	6*	i
O=C(Cc1ccccc1)NC1CCN(C(=O)c2ccc([N+](=O)[O-])cc2)CC1	-3	i	7	i	i	i
Clc1ccc(Sc2ccc(/C=N/n3cnnc3)o2)cc1	-11	i	31	i	i	i
CCNC(=O)NC(=O)CSc1nc2ccccc2n1CC(C)C	-11	i	31	i	i	i
COc1ccccc1/C=C/C(=O)Nc1cccc(C(C)=O)c1	-28	i	69*	i	i	i
FC(F)(F)c1ccc(Nc2nnnc3ccccc23)cc1	-12	i	61*	i	i	i
O=C1N/C(=N/O)S/C1=C/c1cccc([N+](=O)[O-])c1	-6	i	-11	i	i	i
CNC(=O)COC(=O)/C=C/c1cccc(F)c1	-7	i	16	i	i	i
C#CCSc1nnc(-c2ccc(OC)cc2)o1	-7	i	69*	i	i	i
O=C(Nc1ccc(-c2nc3ccc(NC(=O)c4cccs4)cc3[nH]2)cc1)c1cccs1	-2	i	42	i	i	i
CC1CCN(CCCNC(=O)c2ccc(N3CCCC3=O)cc2)CC1	-4	i	64*	i	i	i
CCOC(=O)C1=C(CSc2nc(-c3ccncc3)ccc2C#N)OC(N)=C(C#N)C1c1ccc(OC)cc1 (centres undefined)	-12	-7.9*	14	i	i	i
Cc1nnc(CN(C)C(=O)c2cc(COc3ccc(C)c(C)c3)on2)o1	-6	i	34	i	i	i
O=[N+]([O-])c1ccc(O)c(/C=N/n2c(-c3ccccc3)n[nH]c2=S)c1	-26	i	-46	i	7*	i
CCCCn1nc(C(=O)Nc2ccc3c(c2)OCO3)c2ccccc2c1=O	x	x	x	-10*	x	x
CCCCn1c(N)c(N(CCOC)C(=O)c2nn(CC)c(=O)c3ccccc23)c(=O)[nH]c1=O	-5	i	x	i	i	i
CC1(C)N=C(N)NC(Nc2cccc(Br)c2)=N1	-6	i	0	i	i	9*
O=c1c2cc3c(cc2[nH]c(=S)n1Cc1ccco1)OCO3	-16	i	78*	i	i	i
SMILES	hERG rescue	KCNK9 inh	PHOSPHO1 block	KCNK3 inh	KCNQ1 block	KCNQ1 act
OCCCNc1nc(-c2ccc(Br)cc2)nnc1-c1ccc(Cl)cc1	-8	i	-4	i	i	i
O=C(C1CCCCC1)N1CCN=C1SCc1cccc([N+](=O)[O-])c1	-8	i	57	i	i	i
O=C(COc1cc(Cl)c(Cl)cc1Cl)NCCN1CCOCC1	-2	i	26	i	i	i
O=C(COc1ccccc1F)Nc1cc(S(=O)(=O)Nc2cccc(Cl)c2)ccc1O	x	x	x	i	x	x
COc1ccc(N2CCN(S(=O)(=O)c3ccc(OC)c(C(=O)N4CCOCC4)c3)CC2)cc1	-5	i	10	i	i	i
C=CCn1c(-c2cccn(Cc3ccc(Cl)cc3)c2=O)n[nH]c1=S	-13	i	99*	i	i	i
COC(=O)c1cc2oc(C)cc2n1CC(=O)N(C)c1ccccc1	0	i	-3	i	i	i
O=c1ccn(CCCBr)c(=O)[nH]1	-3	i	3	i	i	i
COc1ccc2nc(NC(=S)N(C)C)sc2c1	-5	i	95*	i	i	i
COc1ccc(/C=N/NC(=O)c2cc3c(ccc4ccccc43)o2)cc1OC	-18	i	17	i	i	i
Oc1ccc(Nc2nc3ccccc3nc2Nc2ccc(O)cc2)cc1	-33	i	100*	i	i	i
CC(=O)C1=C(O)C(=O)N(Cc2ccco2)C1c1ccccc1F (centres undefined)	-16	i	4	i	i	i
Cc1ccccc1OCC(=O)NN1C(=O)C2C3C=CC(O3)C2C1=O (centres undefined)	-4	i	39	i	i	i
COc1ccc(C(CNC(=O)Cc2ccccc2F)N2CCCCC2)cc1 (centres undefined)	6.3*	i	40	i	i	i
N#CC1C=Cc2ccccc2N1C(=O)c1ccccc1 (centres undefined)	-4	-7.3*	18	i	i	i
CS(=O)(=O)c1ccc(Cl)c(NC(=O)CN2CCN(C(=O)c3cccs3)CC2)c1	x	x	x	i	x	x
CCN(CC)CCCN(C(=O)c1ccccc1F)c1nc(-c2ccc(OC)cc2)cs1	-10	i	x	i	i	i
Cc1nn(-c2ccccn2)c2c1C(c1ccccc1Cl)C1=C(N2)c2ccccc2C1=O (centres undefined)	-8	-7*	2	i	i	i
O=S(=O)(Nc1ccc(N2CCCCC2)cc1)c1cccs1	-8	i	37	i	i	i
O=C(CC1Sc2ncnn2C1=O)Nc1ccccc1 (centres undefined)	-13	i	94*	i	i	i
COc1c(OC(C)=O)ccc(/C=C/c2ccc3cccc(OC)c3n2)c1[N+](=O)[O-]	-5	i	-26	i	i	i
CCOCc1cnc(C)nc1NCC(=O)c1c(C)n(C)c2ccc(OC)cc12	-6	i	92*	i	i	i
Cc1ccc2nc(SC(C)C(=O)NCc3ccc4c(c3)OCO4)[nH]c2c1 (centres undefined)	19*	i	1	i	i	i
CC(=O)NC(CC(=O)OCC(=O)c1c(N)n(CC(C)C)c(=O)n(C)c1=O)c1ccccc1 (centres undefined)	-9	i	x	i	i	i
